We go through one compound from ChEMBL document CHEMBL4354825, “Design and Synthesis of Basic Selective Estrogen Receptor Degraders for Endocrine Therapy Resistant Breast Cancer” (J Med Chem, 2019).

Calls of active or inactive are those of the source. No cut-off for these calls is given here.

In one data set the test system is MCF7:TAM1. Nature of the data set: Cytotoxicity against human MCF7:TAM1 3D spheroid cells assessed as reduction in tumor cell viability at 10 nM incubated for 14 days by celltiter-glo 3D cell viability assay. (ATP-based viability assays read luminescence as a measure of living cells.)
The nature of data set [1]: Drug concentration in C57BL/6 mouse brain at 100 mg/kg, po measured after 0.5 hrs by LC/MS-MS analysis. The format is ADME, organism-based. As to conditions: read-out: Drug uptake. The method in brief:
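PK screen in female C57BL/6 mice (N = 3 per time point). Dosed by gavage at 100 mg/kg in HPβD/PEG-400. Plasma and brain were taken from perfused mice at 30 and 120 min. Quantified by LC-MS/MS in MRM mode, with standard curves in each matrix and a common internal standard. Values are mean and s.d.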

As for `Cc1cc(F)cc(C)c1C(=O)c1sc2cc(O)ccc2c1Oc1ccc(OC2CN(CCCF)C2)cc1`, the result in the data set on MCF7:TAM1 was Active. The concentration at 0.5 h in data set [1] was 1630 nM.
